Calls of active or inactive are those of the source. The rule behind the calls is not given here.
Columns and labels:
[1] = Cytotoxicity against human MDA231 cells […] by MTT assay; format: functional, cell-based; details: MDA-MB-231
Procedure, shortened: (§1)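 MTT metabolic assay. Cells were exposed to compound continuously starting 18 h after setup, and survival was read at 96 h. IC50 is the concentration giving 50% growth inhibition relative to untreated cells. Values are means of three independent determinations.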

[2] = test system: MCF7; assay: Cytotoxicity against human MCF7 cells […] by MTT assay; format: functional, cell-based; procedure, shortened: as §1
[3] = test system: PC-3; assay: Cytotoxicity against human PC3 cells after 18 hrs by MTT assay; format: functional, cell-based; details: PC-3, 96 h, in the assay text read “after 96 hrs” for “after 18 hrs”; procedure, shortened: as §1
[4] = test system: MDA-MB-231; assay: Induction of apoptosis in human MDA231 cells at 10 nM by annexin-V/7-AAD staining-based fluorescence assay; format: functional
Procedure, shortened: (§2)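 MDA-231 breast carcinoma cells were exposed to test compounds at 10, 20 or 50 µM, or to paclitaxel as reference at 10 or 50 nM. Results are expressed as percent apoptotic cells.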

[5] = test system: MDA-MB-231; assay: Induction of apoptosis in human MDA231 cells at 50 nM by annexin-V/7-AAD staining-based fluorescence assay; format: functional; procedure, shortened: as §2
[6] = test system: MDA-MB-231; assay: Induction of apoptosis in human MDA231 cells at 20 uM by annexin-V/7-AAD staining-based fluorescence assay; format: functional; procedure, shortened: as §2
[7] = biological target: Aurora kinase B (Homo sapiens) (UniProt Q96GD4); assay: Inhibition of human recombinant Aurora B at 10 uM after 4 hrs by Kinase-Glo luminescent assay
Procedure, shortened: (§3)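 Full-length human recombinant kinases were incubated in kinase buffer containing ATP and poly(Glu:Tyr) substrate, with or without compound at 10 µM final, for 4 h at room temperature. Remaining ATP was quantified by Kinase-Glo luminescence.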

[8] = biological target: Epidermal growth factor receptor (Homo sapiens) (UniProt P00533); assay: Inhibition of human recombinant EGFR at 10 uM after 4 hrs by Kinase-Glo luminescent assay; procedure, shortened: as §3
[9] = biological target: Dual specificity mitogen-activated protein kinase kinase 1 (Homo sapiens) (UniProt Q02750); assay: Inhibition of human recombinant MEK1 at 10 uM after 4 hrs by Kinase-Glo luminescent assay; procedure, shortened: as §3
[10] = biological target: Focal adhesion kinase 1 (Homo sapiens) (UniProt Q05397); assay: Inhibition of human recombinant FAK at 10 uM after 4 hrs by Kinase-Glo luminescent assay; procedure, shortened: as §3
[11] = biological target: Proto-oncogene tyrosine-protein kinase Src (Homo sapiens) (UniProt P12931); assay: Inhibition of human recombinant Src at 10 uM after 4 hrs by Kinase-Glo luminescent assay; procedure, shortened: as §3
[12] = test system: MDA-MB-231; assay: Induction of necrosis in human MDA231 cells at 50 uM by annexin-V/7-AAD staining-based fluorescence assay; format: functional, cell-based
[13] = test system: MDA-MB-231; assay: Induction of apoptosis in human MDA231 cells by annexin-V/7-AAD staining-based fluorescence assay; format: functional, cell-based
[14] = test system: MDA-MB-231; assay: Induction of apoptosis in human MDA231 cells at 50 uM by annexin-V/7-AAD staining-based fluorescence assay; format: functional; procedure, shortened: as §2

Sequence of Aurora kinase B (Homo sapiens) (Q96GD4 whole entry): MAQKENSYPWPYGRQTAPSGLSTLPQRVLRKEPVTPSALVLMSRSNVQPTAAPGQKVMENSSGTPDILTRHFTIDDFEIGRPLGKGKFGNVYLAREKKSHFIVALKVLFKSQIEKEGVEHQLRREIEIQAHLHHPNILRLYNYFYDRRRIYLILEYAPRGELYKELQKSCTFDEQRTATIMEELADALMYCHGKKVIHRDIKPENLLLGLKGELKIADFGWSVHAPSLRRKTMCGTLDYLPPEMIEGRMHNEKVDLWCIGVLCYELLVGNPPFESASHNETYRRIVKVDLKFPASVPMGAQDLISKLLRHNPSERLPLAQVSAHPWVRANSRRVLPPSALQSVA
Sequence of Focal adhesion kinase 1 (Homo sapiens) (Q05397 2-1052 limits assumed): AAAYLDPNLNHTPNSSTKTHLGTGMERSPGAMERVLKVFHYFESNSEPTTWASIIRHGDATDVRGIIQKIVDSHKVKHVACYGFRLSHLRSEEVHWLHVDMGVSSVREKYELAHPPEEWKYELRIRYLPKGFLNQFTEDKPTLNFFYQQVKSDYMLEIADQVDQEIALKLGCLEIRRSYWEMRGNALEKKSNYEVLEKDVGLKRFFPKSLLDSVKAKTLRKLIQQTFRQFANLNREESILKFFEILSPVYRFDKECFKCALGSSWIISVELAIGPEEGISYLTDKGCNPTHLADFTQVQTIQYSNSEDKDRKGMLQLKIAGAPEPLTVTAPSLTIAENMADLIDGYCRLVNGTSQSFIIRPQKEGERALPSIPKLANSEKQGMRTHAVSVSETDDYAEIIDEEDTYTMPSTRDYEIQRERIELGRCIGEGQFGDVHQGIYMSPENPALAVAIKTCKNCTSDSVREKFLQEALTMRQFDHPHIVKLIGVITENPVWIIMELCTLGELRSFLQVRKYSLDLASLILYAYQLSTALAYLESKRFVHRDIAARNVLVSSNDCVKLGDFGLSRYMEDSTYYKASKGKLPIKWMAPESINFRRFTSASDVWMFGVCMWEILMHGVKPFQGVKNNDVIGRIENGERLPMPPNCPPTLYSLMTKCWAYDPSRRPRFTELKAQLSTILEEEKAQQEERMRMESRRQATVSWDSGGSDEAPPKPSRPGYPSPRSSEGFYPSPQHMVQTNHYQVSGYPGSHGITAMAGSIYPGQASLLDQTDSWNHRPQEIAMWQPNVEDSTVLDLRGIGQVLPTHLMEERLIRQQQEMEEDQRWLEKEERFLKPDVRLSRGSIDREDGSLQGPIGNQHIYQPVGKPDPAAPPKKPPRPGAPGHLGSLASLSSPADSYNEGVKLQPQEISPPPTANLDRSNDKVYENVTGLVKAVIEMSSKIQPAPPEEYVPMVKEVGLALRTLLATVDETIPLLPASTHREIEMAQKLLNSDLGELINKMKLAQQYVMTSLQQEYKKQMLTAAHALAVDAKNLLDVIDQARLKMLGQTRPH
Sequence of Dual specificity mitogen-activated protein kinase kinase 1 (Homo sapiens) (Q02750 whole entry): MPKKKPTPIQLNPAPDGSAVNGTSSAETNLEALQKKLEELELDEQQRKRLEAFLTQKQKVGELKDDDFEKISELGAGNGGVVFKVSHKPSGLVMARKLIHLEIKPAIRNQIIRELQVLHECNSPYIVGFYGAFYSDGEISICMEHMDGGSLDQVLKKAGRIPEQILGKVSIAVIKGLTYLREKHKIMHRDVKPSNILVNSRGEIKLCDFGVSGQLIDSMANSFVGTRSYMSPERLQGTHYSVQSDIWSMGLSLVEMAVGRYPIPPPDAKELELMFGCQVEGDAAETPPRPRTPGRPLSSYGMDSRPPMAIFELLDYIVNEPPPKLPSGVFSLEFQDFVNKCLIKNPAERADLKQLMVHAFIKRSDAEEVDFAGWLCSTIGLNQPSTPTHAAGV
Sequence of Proto-oncogene tyrosine-protein kinase Src (Homo sapiens) (P12931 2-536 limits assumed): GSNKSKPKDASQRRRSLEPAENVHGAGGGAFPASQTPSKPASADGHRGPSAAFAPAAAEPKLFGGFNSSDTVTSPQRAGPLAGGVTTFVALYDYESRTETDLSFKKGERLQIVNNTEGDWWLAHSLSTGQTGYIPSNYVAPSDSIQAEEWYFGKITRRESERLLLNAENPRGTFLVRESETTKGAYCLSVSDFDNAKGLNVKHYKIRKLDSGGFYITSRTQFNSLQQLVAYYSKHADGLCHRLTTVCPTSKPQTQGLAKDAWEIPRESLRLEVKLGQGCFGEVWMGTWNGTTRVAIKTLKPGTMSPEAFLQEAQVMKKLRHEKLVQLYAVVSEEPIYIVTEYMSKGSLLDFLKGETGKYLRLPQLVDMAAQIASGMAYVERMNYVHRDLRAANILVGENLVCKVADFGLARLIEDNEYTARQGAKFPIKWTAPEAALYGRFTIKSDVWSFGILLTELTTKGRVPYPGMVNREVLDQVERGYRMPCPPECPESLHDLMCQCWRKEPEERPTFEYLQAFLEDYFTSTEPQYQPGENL
Sequence of Epidermal growth factor receptor (Homo sapiens) (P00533 whole entry): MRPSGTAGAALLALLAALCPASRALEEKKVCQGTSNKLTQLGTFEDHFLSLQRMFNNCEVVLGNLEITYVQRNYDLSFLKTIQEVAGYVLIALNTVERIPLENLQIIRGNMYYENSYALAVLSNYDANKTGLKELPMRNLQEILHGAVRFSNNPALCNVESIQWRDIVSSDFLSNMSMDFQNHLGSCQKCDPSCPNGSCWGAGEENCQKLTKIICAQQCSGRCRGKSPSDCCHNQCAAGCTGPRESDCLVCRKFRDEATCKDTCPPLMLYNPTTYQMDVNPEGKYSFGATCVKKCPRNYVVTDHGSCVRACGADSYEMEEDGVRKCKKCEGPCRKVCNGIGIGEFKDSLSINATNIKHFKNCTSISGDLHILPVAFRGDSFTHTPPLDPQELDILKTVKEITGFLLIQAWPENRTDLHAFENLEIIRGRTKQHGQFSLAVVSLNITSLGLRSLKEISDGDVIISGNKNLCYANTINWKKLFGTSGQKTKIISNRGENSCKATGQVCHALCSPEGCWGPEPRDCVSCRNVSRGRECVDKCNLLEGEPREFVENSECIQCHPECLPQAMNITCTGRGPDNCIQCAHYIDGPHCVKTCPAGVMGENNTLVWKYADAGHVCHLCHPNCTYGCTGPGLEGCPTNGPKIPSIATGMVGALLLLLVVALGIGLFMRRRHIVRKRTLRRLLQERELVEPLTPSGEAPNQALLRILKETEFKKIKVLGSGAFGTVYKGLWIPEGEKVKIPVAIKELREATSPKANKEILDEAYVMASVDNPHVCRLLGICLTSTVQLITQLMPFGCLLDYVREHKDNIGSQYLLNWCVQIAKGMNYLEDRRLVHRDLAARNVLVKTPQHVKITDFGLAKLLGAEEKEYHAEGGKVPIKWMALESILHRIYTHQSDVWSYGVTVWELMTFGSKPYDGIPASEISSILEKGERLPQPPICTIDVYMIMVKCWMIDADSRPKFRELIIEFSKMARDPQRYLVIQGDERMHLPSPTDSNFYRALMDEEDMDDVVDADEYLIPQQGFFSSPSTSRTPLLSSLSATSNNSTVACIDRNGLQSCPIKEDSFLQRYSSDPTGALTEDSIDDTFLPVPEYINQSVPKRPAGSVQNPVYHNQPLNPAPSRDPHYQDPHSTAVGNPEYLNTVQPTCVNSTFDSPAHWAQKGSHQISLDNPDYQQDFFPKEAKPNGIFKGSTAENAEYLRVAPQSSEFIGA

Molecule `NCCCNC(=O)c1cc2c([nH]c3ccccc32)c(C(=O)c2c[nH]c3ccccc23)n1` has an IC50 [1] of 2.48 µM.
`O=C(O)c1cc2c([nH]c3ccc(O)cc32)c(C(=O)c2c[nH]c3ccccc23)n1` gave an IC50 [2] of 79 µM, an IC50 [1] of 42 µM and an IC50 [3] of 57.9 µM.
For `CN(C)CCNC(=O)c1cc2c([nH]c3ccc(O)cc32)c(C(=O)c2c[nH]c3ccccc23)n1`, the IC50 [1] was 1.33 µM.
With `COC(=O)c1cc2c([nH]c3ccccc32)c(C(=O)c2c[nH]c3ccccc23)n1` the IC50 [1] was 12.6 µM.
`CC(=O)O[C@H]1C(=O)[C@@]2(C)[C@H]([C@H](OC(=O)c3ccccc3)[C@]3(O)C[C@H](OC(=O)[C@H](O)[C@@H](NC(=O)c4ccccc4)c4ccccc4)C(C)=C1C3(C)C)[C@]1(OC(C)=O)CO[C@@H]1C[C@@H]2O` [PACLITAXEL] gave an Activity [4] of 11.93% and an Activity [5] of 17.23%.
With `COc1ccc2[nH]cc(C(=O)c3nccc4c3[nH]c3ccc(O)cc34)c2c1` the IC50 [2] was > 100 µM, the IC50 [1] was 44.5 µM and the IC50 [3] was > 100 µM.
In the case of `CNCCNC(=O)c1cc2c([nH]c3ccc(O)cc32)c(C(=O)c2c[nH]c3ccccc23)n1`, the IC50 [1] is reported as 4.36 µM.
For `NCCNC(=O)c1cc2c([nH]c3ccc(O)cc32)c(C(=O)c2c[nH]c3ccccc23)n1`, the IC50 [1] was 15.8 µM.
For `O=C(c1c[nH]c2ccc(Br)cc12)c1nccc2c1[nH]c1ccc(O)cc12`, the IC50 [2] was > 100 µM, the IC50 [1] was > 100 µM and the IC50 [3] was > 100 µM.
In the case of `COc1ccc2[nH]cc(C(=O)c3nc(C(=O)O)cc4c3[nH]c3ccccc34)c2c1`, the IC50 [2] is reported as 3.4 µM, the IC50 [1] is reported as 12.1 µM and the IC50 [3] is reported as 32.3 µM.
With `COc1ccc2[nH]cc(C(=O)c3nccc4c3[nH]c3ccccc34)c2c1` the IC50 [2] was 6.94 µM, the IC50 [1] was 18.8 µM and the IC50 [3] was 49.9 µM.
Work on `CN(C)CCNC(=O)c1cc2c([nH]c3ccccc32)c(C(=O)c2c[nH]c3ccccc23)n1` yielded an IC50 [1] of 3.56 µM.
For `CN(C)CCCNC(=O)c1cc2c([nH]c3ccc(O)cc32)c(C(=O)c2c[nH]c3ccccc23)n1`, the IC50 [1] was 2.51 µM.
In the case of `O=C(c1c[nH]c2ccc([N+](=O)[O-])cc12)c1nccc2c1[nH]c1ccc(O)cc12`, the IC50 [2] is reported as > 100 µM, the IC50 [1] is reported as > 100 µM and the IC50 [3] is reported as > 100 µM.
Work on `NCCNC(=O)c1cc2c([nH]c3ccccc32)c(C(=O)c2c[nH]c3ccccc23)n1` yielded an IC50 [1] of 12.6 µM.
`NCCCCNC(=O)c1cc2c([nH]c3ccc(O)cc32)c(C(=O)c2c[nH]c3ccccc23)n1` showed an IC50 [1] of 8.7 µM.
`NCCCCNC(=O)c1cc2c([nH]c3ccccc32)c(C(=O)c2c[nH]c3ccccc23)n1` gave an IC50 [1] of 3.04 µM.
Work on `CN(C)CCCNC(=O)c1cc2c([nH]c3ccccc32)c(C(=O)c2c[nH]c3ccccc23)n1` yielded an IC50 [1] of 6.02 µM.
In the case of `O=C(c1c[nH]c2ccc([N+](=O)[O-])cc12)c1nccc2c1[nH]c1ccccc12`, the IC50 [2] is reported as > 100 µM, the IC50 [1] is reported as > 100 µM and the IC50 [3] is reported as 38.8 µM.
With `COC(=O)c1cc2c([nH]c3ccc(O)cc32)c(C(=O)c2c[nH]c3ccccc23)n1` the IC50 [1] was 3.16 µM.
With `O=C(c1c[nH]c2ccccc12)c1nccc2c1[nH]c1ccccc12` the IC50 [2] was > 100 µM, the IC50 [1] was > 100 µM and the IC50 [3] was 55.1 µM.
In the case of `O=C(c1c[nH]c2ccc(Br)cc12)c1nccc2c1[nH]c1ccccc12`, the IC50 [2] is reported as 60.9 µM, the IC50 [1] is reported as > 100 µM and the IC50 [3] is reported as > 100 µM.
Molecule `O=C(c1c[nH]c2ccccc12)c1nccc2c1[nH]c1ccc(O)cc12` has an IC50 [2] of 12.9 µM, an IC50 [1] of 6.35 µM and an IC50 [3] of 16.4 µM. The Activity [6] was 11.16%, the inhibition [7] was 10% and the inhibition [8] was 9%. It also gave an inhibition [9] of 11%, an inhibition [10] of 11% and an inhibition [11] of 8%. For the same molecule, the Activity [12] was “Active”, the Activity [13] was “Dose-dependent effect” and the Activity [14] was 41%.
With `O=C(O)c1cc2c([nH]c3ccccc32)c(C(=O)c2c[nH]c3ccccc23)n1` the IC50 [2] was 23.4 µM, the IC50 [1] was 24.8 µM and the IC50 [3] was 16.9 µM. The Activity [6] was 4.89%, the Activity [12] was “Active” and the Activity [13] was “Dose-dependent effect”. The Activity [14] was 17.68%.
Molecule `CNCCNC(=O)c1cc2c([nH]c3ccccc32)c(C(=O)c2c[nH]c3ccccc23)n1` has an IC50 [1] of 3.98 µM.

From ChEMBL document CHEMBL1909554, “Total synthesis and bioactivity of the marine alkaloid pityriacitrin and some of its derivatives” (Eur J Med Chem, 2011)
